Consider four compounds from ChEMBL document CHEMBL4251683, “Improved Dose-Response Relationship of (+)-Discodermolide-Taxol Hybrid Congeners” (2018).

In assay [1] the test system is Hs-578T. The assay can be described thus: Induction of senescence in human Hs578T cells at EC80 concentration after 3 to 6 days by DAPI staining based flow cytometry. The class given is functional. The procedure, abridged: (§1)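 Compounds given at approximately EC80 (taken from the cell's own dose-response data) for 3 to 6 days depending on line. Floating and trypsinized adherent cells were pooled, washed 3–5 times in warm PBS, and stained with DAPI (1/10,000) in PBS with 4% FBS on ice. Flow cytometry counted 10 000 cells per gate: dead = DAPI+, senescent = SSC+ DAPI−. Duplicate experiments, mean ± SEM.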
A general note: In flow cytometry, cells or beads pass a laser one at a time.

Assay [2] deals with HEY. The assay can be described thus: Induction of senescence in human HEY cells assessed as increase in CXCL1 mRNA expression level at EC80 concentration after 6 days by qRT-PCR analysis. The format is functional, cell-based. The procedure, abridged: (§2)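 Cells treated 6 days at EC80 doses (derived from dose-response data) and analysed for SASP transcripts by qRT-PCR. Expression was normalised to cyclophilin B and expressed relative to vehicle-treated asynchronous cells. Bars are mean ± SEM (n = 2).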
On the technique in general: Real-time PCR tracks product formation cycle by cycle.

Assay [3] relates to BT-549. Kind of assay: Induction of senescence in human BT549 cells at EC80 concentration after 3 to 6 days by DAPI staining based flow cytometry. The class given is functional. The procedure, abridged: as §1
Assay [4] has as its system Hs-578T. The assay can be described thus: Induction of cell death in human Hs578T cells at EC80 concentration after 3 to 6 days by DAPI staining based flow cytometry. The class given is functional. Summed up: as §1
For assay [5], the system named is MDA-MB-468. The assay can be described thus: Induction of senescence in human MDA-MB-468 cells at EC80 concentration after 3 to 6 days by DAPI staining based flow cytometry. The class given is functional. The procedure, abridged:
as §1

In assay [6] the test system is HEY. Kind of assay: Induction of senescence in human HEY cells assessed as increase in PAI1 mRNA expression level at EC80 concentration after 6 days by qRT-PCR analysis. The class given is functional, cell-based. The procedure, abridged:
as §2

Assay [7] deals with HEY. The assay can be described thus: Induction of senescence in human HEY cells assessed as increase in IL-8 mRNA expression level at EC80 concentration after 6 days by qRT-PCR analysis. The format is functional, cell-based. The procedure, abridged:
as §2

Assay [8] concerns MDA-MB-468. The assay can be described thus: Induction of cell death in human MDA-MB-468 cells at EC80 concentration after 3 to 6 days by DAPI staining based flow cytometry. The class given is functional. Summed up:
as §1

Assay [9] concerns BT-549. Kind of assay: Induction of cell death in human BT549 cells at EC80 concentration after 3 to 6 days by DAPI staining based flow cytometry. The format is functional. Summed up: as §1
In assay [10] the test system is HEY. Kind of assay: Induction of senescence in human HEY cells at EC80 concentration after 3 to 6 days by DAPI staining based flow cytometry. The class given is functional. The procedure, abridged:
as §1

The next assay is filed under the species Bos taurus. The assay can be described thus: Induction of bovine brain tubulin alpha polymerization assessed as alpha tubulin expression by measuring pellet/supernatant and pellet fraction level at 3 uM after 1 hr by immunoblot method (reference value: 10.4%). Summed up: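 Purified bovine brain tubulin incubated 30 min at 37 °C with 3 μM compound in MEM–glycerol buffer, 2 mM GTP, pH 6.9. Spun at 120000g, 37 °C, 1 h. Supernatant and SDS-solubilized pellet run on SDS-PAGE, α-tubulin quantified by Western blot, % polymerized calculated as P/(S + P).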
Background: Immunoblotting shows a protein as a band on a membrane.

A further assay has as its system MDA-MB-157. Kind of assay: Antiproliferative activity against human MDA-MB-157 cells after 3 to 7 days by SRB assay. The class given is functional, cell-based. The procedure, abridged:
(§3)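 Sulforhodamine B total-protein read-out on adherent cells maintained in RPMI with 10% FBS. Seeding was 900–4000 cells per well depending on line, with 24 h allowed for attachment. Six replicate wells per concentration, exposure for three cell doublings (3 to 7 days); DMSO final below 0.01%. Logistic sigmoidal fit by nonlinear least squares gave EC50, EMax and AUC; experiments repeated at least three times.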

Another assay concerns HCC1143. Kind of assay: Antiproliferative activity against human HCC1143 cells after 3 to 7 days by SRB assay. The format is functional, cell-based. The procedure, abridged:
as §3

The subject of assay [11] is HEY. Kind of assay: Antiproliferative activity against human HEY cells after 3 to 7 days by SRB assay. The format is functional, cell-based. The procedure, abridged: as §3
Assay [12] has as its system MDA-MB-468. Kind of assay: Antiproliferative activity against human MDA-MB-468 cells after 3 to 7 days by SRB assay. The format is functional, cell-based. Summed up:
as §3

A further assay concerns A549. The assay can be described thus: Antiproliferative activity against human A549 cells after 3 to 7 days by SRB assay. The format is functional, cell-based. Summed up: as §3
Assay [13] relates to BT-549. The assay can be described thus: Antiproliferative activity against human BT549 cells after 3 to 7 days by SRB assay. The class given is functional, cell-based. Summed up: as §3
The test system of assay [14] is Hs-578T. The assay can be described thus: Antiproliferative activity against human Hs578T cells after 3 to 7 days by SRB assay. The format is functional, cell-based. Summed up: as §3
A further assay has as its system BT-20. Kind of assay: Antiproliferative activity against human BT20 cells after 3 to 7 days by SRB assay. The class given is functional, cell-based. The procedure, abridged: as §3
The next assay has as its system MCF7. Kind of assay: Antiproliferative activity against human MCF7 cells after 3 to 7 days by SRB assay. The format is functional, cell-based. The procedure, abridged: as §3
The test system of assay [15] is MDA-MB-468. The assay can be described thus: Induction of senescence in human MDA-MB-468 cells assessed as increase in PAI1 mRNA expression level at EC80 concentration after 6 days by qRT-PCR analysis. The format is functional, cell-based. Summed up: as §2
Assay [16] has as its system MDA-MB-468. The assay can be described thus: Induction of senescence in human MDA-MB-468 cells assessed as increase in CXCL1 mRNA expression level at EC80 concentration after 6 days by qRT-PCR analysis. The class given is functional, cell-based. The procedure, abridged:
as §2

In assay [17] the test system is MDA-MB-468. Kind of assay: Induction of senescence in human MDA-MB-468 cells assessed as increase in IL-8 mRNA expression level at EC80 concentration after 6 days by qRT-PCR analysis. The class given is functional, cell-based. Summed up:
as §2

SMILES strings stand for the structures. The source made the active and inactive calls. The calls are words filed in the database; no cut-off is given here. Where only a bound is given, the exact number is not on record here.

Regarding `C=C/C=C\[C@H](C)[C@H](OC(=O)NCCNC(=O)c1ccc(N=[N+]=[N-])cc1)[C@@H](C)[C@H](O)[C@@H](C)C/C(C)=C\[C@H](C)[C@@H](O)[C@@H](C)/C=C\[C@@H](O)C[C@@H]1OC(=O)[C@H](C)[C@@H](O)[C@H]1C`, the Activity is 15 - 18% in the assay on Hs-578T [1]; less than 10% in the assay with BT-549 [3]; less than 10% with MDA-MB-468 [5]; 10 - 15% in the assay on HEY [10]; 54.6% in the assay filed under Bos taurus. The outcome in the assay on HEY [2], with HEY [6], in the assay on HEY [7], in the assay with MDA-MB-468 [8] and in the assay with BT-549 [9] was Active. Also, the result with Hs-578T [4] was inactive.
As for `C=C/C=C\[C@H](C)[C@H](OC(=O)NCCCCNC(=O)c1ccc(N=[N+]=[N-])cc1)[C@@H](C)[C@H](O)[C@@H](C)C/C(C)=C\[C@H](C)[C@@H](O)[C@@H](C)/C=C\[C@@H](O)C[C@@H]1OC(=O)[C@H](C)[C@@H](O)[C@H]1C`, the Activity was 15 - 18% with Hs-578T [1]; less than 10% with BT-549 [3]; less than 10% in the assay with MDA-MB-468 [5]; 10 - 15% in the assay on HEY [10]; 52.2% in the assay listed under Bos taurus. Also, the outcome with HEY [2], in the assay with HEY [6], with HEY [7], with MDA-MB-468 [8] and with BT-549 [9] was Active. Besides, the result in the assay with Hs-578T [4] was inactive.
Consider `CC(=O)O[C@H]1C(=O)[C@@]2(C)[C@H]([C@H](OC(=O)c3ccccc3)[C@]3(O)C[C@H](OC(=O)[C@H](O)[C@@H](NC(=O)c4ccccc4)c4ccccc4)C(C)=C1C3(C)C)[C@]1(OC(C)=O)CO[C@@H]1C[C@@H]2O` [PACLITAXEL], for which the result in the assay on MDA-MB-157, in the assay with HCC1143, in the assay on HEY [11], in the assay with MDA-MB-468 [12], with A549 and with BT-549 [13] was Active. In addition, the outcome with Hs-578T [14], in the assay with BT-20 and in the assay with MCF7 was Active. The Activity in the assay on Hs-578T [1] was 15 - 18%; in the assay on HEY [10] it was 10 - 15%; in the assay listed under Bos taurus, 15.8%.
Consider `C=C/C=C\[C@H](C)[C@H](OC(N)=O)[C@@H](C)[C@H](O)[C@@H](C)C/C(C)=C\[C@H](C)[C@@H](O)[C@@H](C)/C=C\[C@@H](O)C[C@@H]1OC(=O)[C@H](C)[C@@H](O)[C@H]1C` [DISERMOLIDE], for which the outcome with MDA-MB-157, in the assay on HCC1143, in the assay on HEY [11], with MDA-MB-468 [12], in the assay with MDA-MB-468 [15] and in the assay on A549 was Active. Moreover, the outcome in the assay on BT-549 [13], with Hs-578T [14], with BT-20, with MCF7, in the assay on MDA-MB-468 [16] and in the assay with MDA-MB-468 [17] was Active. The figures for the Activity in the assay on Hs-578T [1], with HEY [10] and in the assay filed under Bos taurus were 15 - 18%, 10 - 15% and 59.3%, respectively. In the assay with Hs-578T [4], the outcome was inactive.
